In brackets after ≈: the same amount, converted by molar mass. Each block holds one compound with its values, some of them ahead of it. Activity calls are given as the source filed them. The calls are words filed in the database; no cut-off is given here.
How the values were obtained:
[1] = test system: RAW264.7; assay: Growth inhibition of mouse RAW264.7 cells at 1 uM after 72 hrs by CellTiter-Glo luminescent assay relative to control; type: functional; settings: for inhibition of growth at 1 µM: RAW264.7, 72 h, read-out: GI
[2] = Growth inhibition of mouse BMMC at 1 uM after 72 hrs by CellTiter-Glo luminescent assay relative to control; type: functional; settings: read-out: GI
Procedure, shortened: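 Cell viability in primary mouse bone marrow-derived macrophages, which depend on CSF1 for survival; inhibition measured at 1 single concentration.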

[3] = biological target: Mast/stem cell growth factor receptor Kit (Homo sapiens, UniProt P10721); assay: Inhibition of human c-Kit using poly[Glu:Tyr] (4:1) as substrate measured after 2 hrs in presence of [33gammaP]ATP by […] ion exchange chromatographic method
Procedure, shortened: (§1)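 Radiometric kinase assay: enzyme incubated with [γ-33P]-ATP and peptide substrate; IC50 curves fitted per compound. Selectivity expressed as c-Kit IC50 over CSF1R IC50.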

[4] = Cmax in CD-1 mouse plasma at 10 mg/kg, po; type: ADME, organism-based; design: dose 10 mg/kg, route oral
Procedure, shortened: (§2)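 Mice given a single IV dose (2 mg/kg) or oral dose (10 mg/kg); plasma levels followed over time. AUClast taken from time 0 to last quantifiable concentration; Cmax and Tmax read from observed profile; CL is systemic clearance and Vss volume at steady state, both from IV; oral bioavailability derived from PO versus IV exposure.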

[5] = Stability in mouse liver microsomes assessed as compound remaining at 1 uM after 30 mins in presence of NADPH by LC/MS/MS analysis; type: ADME, microsome; settings: read-out: Stability
Procedure, shortened: (§3)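 Metabolic stability in human or mouse liver microsomes supplemented with NADPH; reported as percent of parent remaining relative to time-zero control.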

[6] = AUC (0 to last) in CD-1 mouse at 2 mg/kg, iv; type: ADME, organism-based; design: dose 2 mg/kg, time 0 - last, route intravenous; settings: in vivo; procedure, shortened: as §2
[7] = Cmax in CD-1 mouse plasma at 2 mg/kg, iv; type: ADME, organism-based; design: dose 2 mg/kg, route intravenous; procedure, shortened: as §2
[8] = AUC (0 to last) in CD-1 mouse at 10 mg/kg, po; type: ADME, organism-based; design: dose 10 mg/kg, route oral, time 0 - last; settings: in vivo; procedure, shortened: as §2
[9] = Stability in human liver microsomes assessed as compound remaining at 1 uM after 30 mins in presence of NADPH by LC/MS/MS analysis; type: ADME, microsome; settings: read-out: Stability; procedure, shortened: as §3
[10] = Tmax in CD-1 mouse at 10 mg/kg, po; type: ADME, organism-based; settings: in vivo; procedure, shortened: as §2
[11] = Apparent permeability from apical to basolateral side in human Caco2 cells at 10 uM incubated for 60 mins by LC-MS/MS analysis; type: ADME, cell-based, Caco-2; settings: for Papp A→B at 1 h, 10 µM: Caco-2
Procedure, shortened: (§4)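 Caco2 monolayer permeability measured in apical-to-basolateral and basolateral-to-apical directions; mean Papp with SD reported, efflux ratio calculated from the two directions.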

[12] = Oral bioavailability in CD-1 mouse at 10 mg/kg; type: ADME, organism-based; settings: in vivo; procedure, shortened: as §2
[13] = Systemic clearance in CD-1 mouse at 2 mg/kg, iv; type: ADME, organism-based; settings: in vivo; procedure, shortened: as §2
[14] = Apparent permeability from basolateral to apical side in human Caco2 cells at 10 uM incubated for 60 mins by LC-MS/MS analysis; type: ADME, cell-based, Caco-2; settings: for Papp B→A at 1 h, 10 µM: Caco-2; procedure, shortened: as §4
[15] = Volume of distribution at steady state in CD-1 mouse at 2 mg/kg, iv; type: ADME, organism-based; settings: in vivo, read-out: Vdss; procedure, shortened: as §2
[16] = Terminal half life in CD-1 mouse at 10 mg/kg, po; type: ADME, organism-based; settings: in vivo, read-out: beta t1/2 (converted); procedure, shortened: as §2
[17] = Terminal half life in CD-1 mouse at 2 mg/kg, iv; type: ADME, organism-based; settings: in vivo, read-out: beta t1/2 (converted); procedure, shortened: as §2
[18] = biological target: Macrophage colony-stimulating factor 1 receptor (Homo sapiens, UniProt P07333); assay: Inhibition of human CSF1R using poly[Glu:Tyr] (4:1) as substrate incubated for 2 hrs in presence of [33gammaP]ATP by P81 ion exchange chromatographic method
[19] = organism: Homo sapiens; assay: Selectivity ratio of IC50 for human c-Kit to IC50 for human CSF1R; procedure, shortened: as §1
[20] = Kinetic solubility of the compound in PBS buffer at pH 7.4 at […] after 1 hr by nephelometry; type: physicochemical; settings: read-out: Kinetic_solubility
Procedure, shortened: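 Kinetic solubility determined in isotonic phosphate buffer.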

[21] = Clearance in iv dosed mouse; type: ADME, organism-based; settings: in vivo; procedure, shortened: as §2
[22] = Stability in human plasma assessed as compound remaining at 1 uM after 4 hrs by LC/MS/MS analysis; type: ADME, cell-free; settings: read-out: Stability
Procedure, shortened: (§5)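 Test article incubated 4 h in human or mouse plasma to probe amidase hydrolysis; percent parent remaining versus time-zero control.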

[23] = Stability in mouse plasma assessed as compound remaining at 1 uM after 4 hrs by LC/MS/MS analysis; type: ADME, cell-free; settings: read-out: Stability; procedure, shortened: as §5
[24] = test system: Liver; assay: Drug metabolism in mouse liver microsomes assessed as demethylation by measuring N-(4-methyl-3-(3-(1-methyl-1H-pyrazol-4-yl)benzamido)phenyl)-4-(piperazin-1-ylmethyl)-3-(trifluoromethyl)benzamide level at 10 uM measured after 1 hr in presence of NADPH; type: ADME, microsome
[25] = test system: Liver; assay: Drug level in mouse liver microsomes treated with N-(4-methyl-3-(3-(1-methyl-1H-pyrazol-4-yl)benzamido)phenyl)-4-((4-methylpiperazin-1-yl)methyl)-3-(trifluoromethyl)benzamide at 10 uM measured after 1 hr in presence of NADPH; type: ADME, microsome

Mast/stem cell growth factor receptor Kit, sequence (P10721 whole entry): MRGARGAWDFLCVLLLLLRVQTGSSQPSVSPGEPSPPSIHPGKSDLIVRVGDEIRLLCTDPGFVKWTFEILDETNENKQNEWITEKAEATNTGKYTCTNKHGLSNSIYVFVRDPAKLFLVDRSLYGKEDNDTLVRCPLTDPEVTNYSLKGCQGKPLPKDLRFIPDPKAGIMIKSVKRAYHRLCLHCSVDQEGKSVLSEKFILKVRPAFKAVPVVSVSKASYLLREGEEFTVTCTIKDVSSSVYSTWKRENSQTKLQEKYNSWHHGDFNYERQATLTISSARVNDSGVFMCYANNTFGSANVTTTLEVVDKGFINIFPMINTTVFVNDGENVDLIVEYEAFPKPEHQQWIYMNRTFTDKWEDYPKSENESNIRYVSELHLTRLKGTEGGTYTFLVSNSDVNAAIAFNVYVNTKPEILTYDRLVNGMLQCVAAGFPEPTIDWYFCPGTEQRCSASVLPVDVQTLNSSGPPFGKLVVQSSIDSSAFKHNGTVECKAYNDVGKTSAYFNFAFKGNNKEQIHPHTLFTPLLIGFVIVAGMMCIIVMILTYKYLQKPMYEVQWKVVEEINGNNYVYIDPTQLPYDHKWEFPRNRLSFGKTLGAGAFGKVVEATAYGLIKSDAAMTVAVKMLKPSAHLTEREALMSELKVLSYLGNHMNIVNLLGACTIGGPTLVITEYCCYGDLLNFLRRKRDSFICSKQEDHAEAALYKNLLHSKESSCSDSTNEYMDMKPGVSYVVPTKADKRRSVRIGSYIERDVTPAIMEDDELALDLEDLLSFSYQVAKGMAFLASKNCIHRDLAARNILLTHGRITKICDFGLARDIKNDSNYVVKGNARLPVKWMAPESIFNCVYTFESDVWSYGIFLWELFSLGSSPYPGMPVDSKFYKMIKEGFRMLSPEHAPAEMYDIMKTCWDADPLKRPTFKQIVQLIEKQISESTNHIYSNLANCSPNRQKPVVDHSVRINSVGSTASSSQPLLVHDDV
Macrophage colony-stimulating factor 1 receptor, sequence (P07333 whole entry): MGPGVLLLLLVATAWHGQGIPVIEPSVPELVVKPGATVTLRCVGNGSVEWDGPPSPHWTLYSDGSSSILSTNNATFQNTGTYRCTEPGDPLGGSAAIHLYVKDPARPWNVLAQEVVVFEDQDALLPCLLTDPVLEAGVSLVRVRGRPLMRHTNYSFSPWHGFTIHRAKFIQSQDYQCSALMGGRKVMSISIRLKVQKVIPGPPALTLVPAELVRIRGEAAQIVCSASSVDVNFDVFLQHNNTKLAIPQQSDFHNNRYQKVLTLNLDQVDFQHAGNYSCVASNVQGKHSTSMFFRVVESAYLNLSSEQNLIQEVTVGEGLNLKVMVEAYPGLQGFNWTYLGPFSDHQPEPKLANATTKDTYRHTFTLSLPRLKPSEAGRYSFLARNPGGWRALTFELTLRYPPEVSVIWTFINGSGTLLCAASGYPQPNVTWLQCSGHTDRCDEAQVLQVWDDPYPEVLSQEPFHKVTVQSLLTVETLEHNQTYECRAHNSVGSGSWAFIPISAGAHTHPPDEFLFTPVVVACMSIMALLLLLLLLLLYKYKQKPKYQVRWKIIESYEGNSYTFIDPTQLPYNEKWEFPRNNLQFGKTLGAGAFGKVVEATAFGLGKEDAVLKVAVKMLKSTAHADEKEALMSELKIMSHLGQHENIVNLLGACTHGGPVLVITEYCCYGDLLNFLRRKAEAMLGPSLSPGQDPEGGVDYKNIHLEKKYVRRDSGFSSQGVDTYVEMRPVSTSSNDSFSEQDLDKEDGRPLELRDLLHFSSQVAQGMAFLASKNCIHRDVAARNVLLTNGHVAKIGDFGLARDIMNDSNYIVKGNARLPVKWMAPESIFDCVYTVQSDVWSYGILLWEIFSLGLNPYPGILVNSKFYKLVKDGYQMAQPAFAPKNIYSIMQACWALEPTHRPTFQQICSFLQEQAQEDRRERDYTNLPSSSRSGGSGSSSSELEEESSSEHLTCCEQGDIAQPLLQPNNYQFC

IC50 [3]: 310 nM
Structure (SMILES): Cc1ccc(C(=O)Nc2ccc(CN3CCN(C)CC3)c(C(F)(F)F)c2)cc1NC(=O)c1cccc(-c2cncnc2)c1
inhibition of growth at 1 µM [1]: 9%
inhibition of growth at 1 µM [2]: 64%

IC50 [3]: 7500 nM
Structure (SMILES): Cc1ccc(NC(=O)c2ccc(CN3CCN(C)CC3)c(C(F)(F)F)c2)cc1NC(=O)c1cccc(-c2nn[nH]n2)c1
growth inhibition (GI) [1]: inactive
inhibition of growth at 1 µM [2]: 2.4%

Cmax [4]: 4600 nM
remaining at 0.5 h, 1 µM [5]: 63%
AUC(0-t) [6]: 2.24 µM·h
Cmax [7]: 3550 nM
AUC(0-t) [8]: 6.94 µM·h
remaining at 0.5 h, 1 µM [9]: 37%
Tmax [10]: 30 min
Papp A→B at 1 h, 10 µM [11]: 12.5 ×10⁻⁶ cm/s
bioavailability [12]: 64%
clearance [13]: 31 mL/min/kg
Papp B→A at 1 h, 10 µM [14]: 32.5 ×10⁻⁶ cm/s
Vd [15]: 1.1 L/kg
half-life [16]: 108 min
half-life [17]: 52.2 min
IC50 [3]: 60 nM
Structure (SMILES): Cc1ccc(NC(=O)c2cccc(C(F)(F)F)c2)cc1NC(=O)c1cncc(-c2cnn(C)c2)c1
growth inhibition (GI) [1]: inactive
inhibition of growth at 1 µM [2]: 96%

IC50 [3]: 270 nM
Structure (SMILES): Cc1ccc(CNc2ccc(CN3CCN(C)CC3)c(C(F)(F)F)c2)cc1NC(=O)c1cccc(-c2cccs2)c1

remaining at 0.5 h, 1 µM [5]: 65%
remaining at 0.5 h, 1 µM [9]: 91%
Papp A→B at 1 h, 10 µM [11]: 0.1 ×10⁻⁶ cm/s
Papp B→A at 1 h, 10 µM [14]: 5.3 ×10⁻⁶ cm/s
IC50 [3]: 820 nM
Structure (SMILES): Cc1ccc(NC(=O)c2cccc(C(F)(F)F)c2)cc1NC(=O)c1cnc(N)nc1
growth inhibition (GI) [1]: inactive
inhibition of growth at 1 µM [2]: 86%

IC50 [18]: < 0.5 nM
IC50 [3]: 20 nM
Structure (SMILES): Cc1ccc(NC(=O)c2ccc(CN3CCN(C)CC3)c(C(F)(F)F)c2)cc1NC(=O)c1cccc(-c2cn[nH]c2)c1
growth inhibition (GI) [1]: inactive
inhibition of growth at 1 µM [2]: 80%
Ratio IC50 [19]: > 40

IC50 [3]: 1680 nM
Structure (SMILES): Cc1ccc(NC(=O)c2ccc(CN3CCN(C)CC3)c(C(F)(F)F)c2)cc1NC(=O)c1cccc(-c2cccs2)c1

remaining at 0.5 h, 1 µM [5]: 57%
remaining at 0.5 h, 1 µM [9]: 60%
Papp ([11]; caco-2, 1 h, 10 µM): 0.5 ×10⁻⁶ cm/s
Papp ([14]; caco-2, 1 h, 10 µM): 36.3 ×10⁻⁶ cm/s
IC50 [3]: 180 nM
Structure (SMILES): Cc1ncc(NC(=O)c2cccc(C(F)(F)F)c2)cc1NC(=O)c1cncc(-c2cnn(C)c2)c1
growth inhibition (GI) [1]: inactive
inhibition of growth at 1 µM [2]: 87%

IC50 [3]: 5900 nM
Structure (SMILES): Cc1ccc(C(=O)N(C)c2ccc(CN3CCN(C)CC3)c(C(F)(F)F)c2)cc1NC(=O)c1cccc(-c2cccs2)c1

IC50 [3]: 900 nM
Structure (SMILES): Cc1ccc(NC(=O)c2ccc(CN3CCN(C)CC3)c(C(F)(F)F)c2)cc1NC(=O)c1cccc(-c2cccnc2)c1
growth inhibition (GI) [1]: inactive
inhibition of growth at 1 µM [2]: 84%

IC50 [3]: 15000 nM
Structure (SMILES): Cc1ccc(NC(=O)c2ccc(CN3CCN(C)CC3)c(C(F)(F)F)c2)cc1NC(=O)c1cccc(-c2ccccn2)c1
growth inhibition (GI) [1]: inactive
inhibition of growth at 1 µM [2]: 31%

IC50 [3]: > 10000 nM
Structure (SMILES): Cc1ccc(C(=O)Nc2ccc(CN3CCN(C)CC3)c(C(F)(F)F)c2)cc1N(C)C(=O)c1cccc(-c2cccs2)c1

IC50 [18]: > 10000 nM
IC50 [3]: > 10000 nM
Structure (SMILES): Cc1ccc(C(=O)Nc2ccc(CN3CCN(C)CC3)cc2)cc1NC(=O)c1cccc(-c2cccs2)c1
inhibition of growth at 1 µM [1]: 8%
inhibition of growth at 1 µM [2]: 11%

solubility kinetic at 1 h [20]: 4.7 µM (≈ 2.78 µg/mL)
Cmax [4]: 160 nM
remaining at 0.5 h, 1 µM [5]: 7%
clearance [21]: 210 mL/min/kg
AUC(0-t) [6]: 0.27 µM·h
Cmax [7]: 850 nM
remaining at 4 h, 1 µM [22]: 95%
AUC(0-t) [8]: 0.16 µM·h
remaining at 0.5 h, 1 µM [9]: 46 to 47%
Tmax [10]: 15 min
remaining at 4 h, 1 µM [23]: 67%
bioavailability [12]: 11%
clearance [13]: 210 mL/min/kg
Vd [15]: 4.23 L/kg
half-life [16]: 79.2 min
half-life [17]: 13.8 min
Drug metabolism [24]: Metabolite_Detected
IC50 [3]: 740 nM
Structure (SMILES): Cc1ccc(NC(=O)c2ccc(CN3CCN(C)CC3)c(C(F)(F)F)c2)cc1NC(=O)c1cccc(-c2cnn(C)c2)c1
growth inhibition (GI) [1]: inactive
inhibition of growth at 1 µM [2]: 81%

IC50 [3]: 5970 nM
Structure (SMILES): Cc1ccc(NC(=O)c2ccc(CN3CCN(C)CC3)c(C(F)(F)F)c2)cc1NC(=O)c1cccc(-c2cncnc2)c1
growth inhibition (GI) [1]: inactive
inhibition of growth at 1 µM [2]: 76%

IC50 [3]: 440 nM
Structure (SMILES): Cc1ccc(C(=O)Nc2ccc(CN3CCN(C)CC3)c(C(F)(F)F)c2)cc1NC(=O)c1cccc(-c2cccs2)c1
inhibition of growth at 1 µM [1]: 7%
inhibition of growth at 1 µM [2]: 22%

remaining at 0.5 h, 1 µM [5]: 72%
remaining at 0.5 h, 1 µM [9]: 85%
Drug metabolism [25]: Metabolite_Detected
IC50 [3]: 3000 nM
Structure (SMILES): Cc1ccc(NC(=O)c2ccc(CN3CCNCC3)c(C(F)(F)F)c2)cc1NC(=O)c1cccc(-c2cnn(C)c2)c1
inhibition of growth at 1 µM [2]: 44%

IC50 [3]: 190 nM
Structure (SMILES): CN1CCN(Cc2ccc(NC(=O)c3ccc(Cl)c(NC(=O)c4cccc(-c5cccs5)c4)c3)cc2C(F)(F)F)CC1
inhibition of growth at 1 µM [1]: 8%
inhibition of growth at 1 µM [2]: -7%

IC50 [3]: 210 nM
Structure (SMILES): Cc1ccc(C(=O)Nc2ccc(CN3CCN(C)CC3)c(C(F)(F)F)c2)cc1NC(=O)c1cccc(-c2cccnc2)c1
inhibition of growth at 1 µM [1]: 6%
inhibition of growth at 1 µM [2]: 61%

IC50 [3]: 2700 nM
Structure (SMILES): Cc1ccc(C(=O)Nc2ccc(CN3CCN(C)CC3)c(Cl)c2)cc1NC(=O)c1cccc(-c2cccs2)c1
inhibition of growth at 1 µM [1]: 4%
inhibition of growth at 1 µM [2]: 20%

IC50 [3]: 390 nM
Structure (SMILES): Cc1ccc(NC(=O)c2ccc(CN3CCN(C)CC3)c(C(F)(F)F)c2)cc1NC(=O)c1cccc(-c2ccncc2)c1
growth inhibition (GI) [1]: inactive
inhibition of growth at 1 µM [2]: 72%

remaining at 0.5 h, 1 µM [5]: 74%
remaining at 0.5 h, 1 µM [9]: 68%
IC50 [3]: 130 nM
Structure (SMILES): Cc1ccc(NC(=O)c2cccc(C(F)(F)F)c2)cc1NC(=O)c1cccc(-c2cnn(C)c2)c1
growth inhibition (GI) [1]: inactive

IC50 [3]: > 10000 nM
Structure (SMILES): Cc1ccc(C(=O)Nc2ccc(CN3CCN(C)CC3)c(C(F)(F)F)c2)cc1NCc1cccc(-c2cccs2)c1

Source: ChEMBL document CHEMBL4017453, “Design, synthesis and optimization of bis-amide derivatives as CSF1R inhibitors” (Bioorg Med Chem Lett, 2017)
